Reference: ChEMBL document CHEMBL4033786, “Discovery of Novel 1-Cyclopentenyl-3-phenylureas as Selective, Brain Penetrant, and Orally Bioavailable CXCR2 Antagonists” (J Med Chem, 2018)
In brackets after ≈: the same amount, converted by molar mass. Activity calls are given as the source filed them. The rule behind the calls is not given here.

What was measured:
[1] = target: T1, C-X-C chemokine receptor type 2 (Homo sapiens, UniProt P25025); assay: Antagonist activity at TEV protease cleavage site linked GAL4-VP16-fused recombinant human CXCR2 expressed in cells assessed as inhibition of […] human CXCL1-stimulated beta-arrestin recruitment by CCF4-AM-fluorescence based FRET assay; assay type: cell-based; conditions: read-out: pIC50 (converted)
T1 sequence (P25025 whole entry): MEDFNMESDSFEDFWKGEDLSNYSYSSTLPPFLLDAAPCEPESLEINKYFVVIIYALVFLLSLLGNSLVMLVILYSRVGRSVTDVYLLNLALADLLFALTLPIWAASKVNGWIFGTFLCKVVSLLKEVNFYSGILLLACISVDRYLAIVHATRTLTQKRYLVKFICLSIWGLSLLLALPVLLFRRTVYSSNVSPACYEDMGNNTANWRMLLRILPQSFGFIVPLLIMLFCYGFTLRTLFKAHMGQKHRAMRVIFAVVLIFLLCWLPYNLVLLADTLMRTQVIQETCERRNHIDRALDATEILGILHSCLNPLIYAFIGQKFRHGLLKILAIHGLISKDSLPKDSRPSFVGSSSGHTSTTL
Method in brief: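 Stable cell line expressing recombinant human CXCR2 linked to a TEV site and Gal4-VP16. Cells were starved 24 h at 37 °C, 5% CO2, then resuspended at ~200,000 cells/mL. They were given compound in DMSO (concentration-response), stimulated with 80 nM hCXCL1 and incubated overnight at 37 °C. CCF4-AM substrate was then added for 2 h at RT in the dark.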

[2] = Solubility of compound in fasted state simulated intestinal fluid measured after 4 hrs; assay type: physicochemical
Method in brief: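 Solubility in FaSSIF, read after 4 h incubation.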

[3] = Efflux ratio of passive permeability in MDCK2-MDR1 cells transduced with BacMam2-BCRP at 3 uM after 90 mins by Transwell assay; assay type: ADME, cell-based, Canis lupus familiaris, MDCK-MDR1; conditions: dog
Method in brief: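 MDCKII-MDR1 cells transduced with BacMam2-BCRP in Transwells. Compound at 3 μM was measured in duplicate, A→B and B→A, after 90 min, with and without 5 μM GF120918. ER = B→A/A→B permeability without inhibitor. System qualified with amprenavir and dantrolene ERs.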

[4] = Passive permeability in MDCK2-MDR1 cells transduced with BacMam2-BCRP at 3 uM after 90 mins by Transwell assay; assay type: ADME, cell-based, Canis lupus familiaris, MDCK-MDR1; conditions: dog; read-out: permeability
Method in brief: (§1)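 MDCKII-MDR1 cells transduced with BacMam2-BCRP and grown in Transwells. Compound at 3 μM, in duplicate, was incubated 90 min A→B (and B→A) with and without GF120918 (5 μM, dual P-gp/BCRP inhibitor). Passive permeability (Pexact, nm/s) was calculated by an equation from earlier work. The permeability ratio is A→B permeability with GF120918 over A→B permeability without it.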

[5] = target: T1, C-X-C chemokine receptor type 2; assay: Antagonist activity at CXCR2 in human whole blood assessed as inhibition of GROalpha-stimulated CD11b upregulation preincubated for 15 mins followed by GROalpha stimulation measured after 15 mins by FITC-staining based FACS analysis
[6] = Fraction unbound in Han-Wistar SOA rat model brain at 2 mg/kg administered via oral gavage by UPLC/MS/MS analysis; assay type: ADME, organism-based
[7] = Fraction unbound in Han-Wistar SOA rat model blood at 2 mg/kg administered via oral gavage by UPLC/MS/MS analysis; assay type: ADME, organism-based
Blood = assay: Dose normalized AUC (0 to 7 hrs) in Han-Wistar SOA rat model blood at 2 mg/kg administered via oral gavage by UPLC/MS/MS analysis; assay type: ADME, organism-based; conditions: in vivo
Method in brief: (§2)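 Male Han-Wistar rats were given 2 mg/kg by oral gavage as a suspension in DMSO:1% methylcellulose (1:99). Blood (cardiac puncture, EDTA-K2, under isoflurane) and brains were collected at 0.25–7 h. Brain was homogenised in 3-fold PBS, samples were protein-precipitated and quantified by UPLC/MS/MS.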

Brain = assay: Dose normalized AUC (0 to 7 hrs) in Han-Wistar SOA rat model brain at 2 mg/kg administered via oral gavage by UPLC/MS/MS analysis; assay type: ADME, organism-based; conditions: in vivo; method in brief: as §2
[8] = Ratio of brain dose normalized AUC (0 to 7 hrs) to […] dose normalized AUC (0 to 7 hrs), Kp of the compound in Han-Wistar SOA rat model at 2 mg/kg administered via oral gavage by UPLC/MS/MS analysis; assay type: ADME, organism-based
Method in brief: (§3)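 Male Han-Wistar rats given a single 2 mg/kg oral gavage as a suspension in DMSO:1% methylcellulose (1:99). Blood was taken by cardiac puncture under isoflurane at 0.25–7 h, diluted 1:3 with water, and brains were homogenized in 3-fold PBS. Samples were extracted by acetonitrile protein precipitation and quantified by UPLC/MS/MS. Kp = brain DNAUC0-7h/blood DNAUC0-7h; Kp,uu = Kp×Fu,br/Fu,bl.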

[9] = Unbound brain-to-blood concentration ratio in Han-Wistar SOA rat model at 2 mg/kg administered via oral gavage by UPLC/MS/MS analysis; assay type: ADME, organism-based; conditions: read-out: K(p,uu,brain); method in brief: as §3
[10] = Ratio of passive permeability in presence of dual P-gp/BCRP inhibitor GF120918 to absence of GF120918 in MDCK2-MDR1 cells transduced with BacMam2-BCRP at 3 uM after 90 mins by Transwell assay; assay type: ADME, cell-based, Canis lupus familiaris; conditions: dog, mdck2-mdr1, 1.5 h; method in brief: as §1
[11] = target: C-X-C chemokine receptor type 2 (Mus musculus, UniProt P35343); assay: Antagonist activity at CXCR2 in C57 mouse whole blood assessed as inhibition of GROalpha-stimulated CD11b upregulation preincubated for 2 hr followed by GROalpha stimulation measured after 10 mins by FITC-staining based FACS analysis
[12] = target: C-X-C chemokine receptor type 2 (Mus musculus) (UniProt P35343); assay: Antagonist activity at CXCR2 in C57 mouse whole blood assessed as inhibition of GROalpha-stimulated CD11b upregulation at 10 uM preincubated for 2 hr followed by GROalpha stimulation measured after 10 mins by FITC-staining based FACS analysis
Sequence of C-X-C chemokine receptor type 2 (Mus musculus) (P35343 whole entry): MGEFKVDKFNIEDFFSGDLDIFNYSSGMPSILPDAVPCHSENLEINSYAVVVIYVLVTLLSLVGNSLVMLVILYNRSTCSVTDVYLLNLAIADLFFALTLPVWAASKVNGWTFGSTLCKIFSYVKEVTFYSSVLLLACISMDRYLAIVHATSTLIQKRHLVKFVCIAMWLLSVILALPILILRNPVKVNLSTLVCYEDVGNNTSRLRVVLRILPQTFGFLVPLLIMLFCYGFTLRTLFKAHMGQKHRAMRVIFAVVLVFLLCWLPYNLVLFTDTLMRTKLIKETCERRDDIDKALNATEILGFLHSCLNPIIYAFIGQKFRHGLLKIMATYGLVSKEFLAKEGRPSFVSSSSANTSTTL

Sequence of C-X-C chemokine receptor type 2 (Mus musculus, UniProt P35343) (P35343 whole entry): as above

Row | SMILES | IC50 [1] | solubility at 4 h [2] | efflux ratio at 1.5 h, 3 µM [3] | Papp at 1.5 h, 3 µM [4] | IC50 [5] | fraction unbound [6] | fraction unbound [7] | AUC/dose (Blood) | AUC/dose (Brain) | Kp [8] | Kp uu [9] | Ratio [10] | IC50 [11] | inhibition [12]
1 | CC1=CCC[C@H]1NC(=O)Nc1ccc(Cl)c(S(=O)(=O)C(C)(C)[C@H]2CCOC2)c1O | 1.58 nM | 25.2 µg/mL (≈ 56.9 µM) | 2.2 | 33.1 ×10⁻⁶ cm/s | 316 nM | 0.033 | 0.016 | 63.8 ng·h/mL/mg/kg | 13.4 ng·h/g/mg/kg | 0.21 | 0.42 | – | – | –
2 | CC1=CCC[C@H]1NC(=O)Nc1ccc(Cl)c(S(=O)(=O)C(C)(C)C)c1O | 1 nM | 1.2 µg/mL (≈ 3.1 µM) | – | 36.4 ×10⁻⁶ cm/s | 316 nM | – | – | – | – | – | – | 1.5 | – | –
3 | CC1=CCC[C@H]1NC(=O)Nc1ccc(Cl)c(S(=O)(=O)[C@H]2C[C@H](N(C)C)C2)c1O | – | 387 µg/mL (≈ 905 µM) | – | 20.3 ×10⁻⁶ cm/s | 126 nM | 0.137 | 0.05 | 2580 ng·h/mL/mg/kg | 161 ng·h/g/mg/kg | 0.06 | – | 3.4 | – | –
4 | CC1=CCC[C@H]1NC(=O)Nc1ccc(C#N)c(S(=O)(=O)C(C)(C)C)c1O | – | 686 µg/mL (≈ 1820 µM) | – | 9 ×10⁻⁶ cm/s | 158 nM | 0.116 | 0.034 | 2575 ng·h/mL/mg/kg | 73 ng·h/g/mg/kg | 0.03 | – | 4 | – | –
5 | CC1=CCC[C@H]1NC(=O)Nc1ccc(Cl)c(S(=O)(=O)C(C)(C)C(F)(F)F)c1O | 0.501 nM | 3.4 µg/mL (≈ 7.71 µM) | – | 33.9 ×10⁻⁶ cm/s | – | 0.021 | 0.007 | 535 ng·h/mL/mg/kg | 107 ng·h/g/mg/kg | 0.2 | 0.59 | 1.6 | – | –
6 | CC1=CCC[C@H]1NC(=O)Nc1ccc(Cl)c(S(=O)(=O)[C@]2(C)CCOC2)c1O | – | 20.5 µg/mL (≈ 49.4 µM) | – | 25.2 ×10⁻⁶ cm/s | 158 nM | 0.106 | 0.036 | 788 ng·h/mL/mg/kg | 60.5 ng·h/g/mg/kg | 0.08 | 0.23 | 2.4 | – | –
7 | CC1=CCC[C@H]1NC(=O)Nc1ccc(C#N)c(S(=O)(=O)C(C)(C)CC(F)(F)F)c1O | 0.158 nM | 408 µg/mL (≈ 916 µM) | – | 3 ×10⁻⁶ cm/s | 1000 nM | – | – | – | – | – | – | 4.3 | – | –
8 | CC1=CCC[C@H]1NC(=O)Nc1ccc(Cl)c(S(=O)(=O)C(C)(C)C2CCOCC2)c1O | 0.501 nM | 1.4 µg/mL (≈ 3.06 µM) | 3.9 | 30.3 ×10⁻⁶ cm/s | 398 nM | – | – | – | – | – | – | – | – | –
9 | CC[C@@H](Nc1c(Nc2cccc(C(=O)N(C)C)c2O)c(=O)c1=O)c1ccc(C)o1 [NAVARIXIN ANHYDROUS] | – | – | – | – | – | – | – | – | – | – | – | – | 8.1 nM | Active
10 | CC1=CCC[C@H]1NC(=O)Nc1ccc(Cl)c(S(=O)(=O)C2CCN(C3CCC3)CC2)c1O | 0.398 nM | 491 µg/mL (≈ 1050 µM) | 3.3 | 32 ×10⁻⁶ cm/s | 501 nM | – | – | – | – | – | – | – | – | –
11 | CC1=CCC[C@H]1NC(=O)Nc1ccc(Cl)c(S(=O)(=O)C(C)(F)F)c1O | – | 50.8 µg/mL (≈ 129 µM) | – | 34.8 ×10⁻⁶ cm/s | 631 nM | 0.051 | 0.0065 | 4331 ng·h/mL/mg/kg | 243 ng·h/g/mg/kg | 0.06 | – | 2.4 | – | –
12 | CC1=CCC[C@H]1NC(=O)Nc1ccc(Cl)c(S(=O)(=O)C(F)(F)CN(C)C)c1O | 2 nM | 128 µg/mL (≈ 293 µM) | 12.6 | 26.6 ×10⁻⁶ cm/s | 631 nM | – | – | – | – | – | – | – | – | –
13 | COCC(C)S(=O)(=O)c1c(Cl)ccc(NC(=O)N[C@@H]2CCC=C2C)c1O (stereo partly drawn) | 1.26 nM | 72 µg/mL (≈ 179 µM) | 3.2 | 28.2 ×10⁻⁶ cm/s | 398 nM | – | – | – | – | – | – | – | – | –
14 | CCC1(S(=O)(=O)c2c(Cl)ccc(NC(=O)N[C@@H]3CCC=C3C)c2O)CCOCC1 | 0.316 nM | 16 µg/mL (≈ 36.1 µM) | 3.2 | 32.4 ×10⁻⁶ cm/s | 398 nM | – | – | – | – | – | – | – | – | –
15 | CC1=CCC[C@H]1NC(=O)Nc1ccc(Cl)c(S(=O)(=O)C(C)(C)[C@@H]2CCOC2)c1O | 1.26 nM | 24.6 µg/mL (≈ 55.5 µM) | – | 12.7 ×10⁻⁶ cm/s | – | – | – | – | – | – | – | 4.5 | – | –
16 | CC1=CCC[C@H]1NC(=O)Nc1ccc(Cl)c(S(=O)(=O)C2(C)CCCOC2)c1O (stereo partly drawn) | 2 nM | 4.1 µg/mL (≈ 9.56 µM) | 3.4 | 26.7 ×10⁻⁶ cm/s | 200 nM | – | – | – | – | – | – | – | – | –
17 | CC1=CCC[C@H]1NC(=O)Nc1ccc(Cl)c(S(=O)(=O)[C@H]2C[C@H](N3CCCC3)C2)c1O | – | 758 µg/mL (≈ 1670 µM) | – | 20.5 ×10⁻⁶ cm/s | 100 nM | 0.114 | 0.0065 | 11721 ng·h/mL/mg/kg | 296 ng·h/g/mg/kg | 0.03 | – | 2.8 | – | –
